Laboratory results: ChEMBL document CHEMBL1914380, “Polyalkoxybenzenes from plants. 5. Parsley seed extract in synthesis of azapodophyllotoxins featuring strong tubulin destabilizing activity in the sea urchin embryo and cell culture assays” (J Med Chem, 2011)
Calls of active or inactive are those of the source. The rule behind the calls is not given here. Where a SMILES comes first, the peptide text is derived from it. The star is where a group is joined. Cbz = O=C(OCc1ccccc1)*; CH2F = FC*

Experiments:
Jurkat [1] = experiment: Induction of apoptosis in human Jurkat cells assessed as reduction in procaspase-8 levels at 2 uM after 24 hrs by Western blotting; format: functional, cell-based
In short: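 Jurkat cells treated 24 h; total lysates prepared in SDS–Laemmli sample buffer and immunoblotted with anti-procaspase-8 monoclonal antibody; β-actin as loading control.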

Paracentrotus lividus [2] = experiment: Antimitotic activity against Paracentrotus lividus embryo assessed as cleavage alteration treated 10 to 25 mins post fertilization followed by 45 to 60 mins before the first mitotic cycle completion by sea urchin embryo assay; format: functional
Paracentrotus lividus [3] = experiment: Toxicity against Paracentrotus lividus embryo at 40 to 68 uM after 2.5 hrs; format: organism-based; details: in vivo
In short: (§1)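 P. lividus hatched blastulae exposed to compound; larval (pluteus) malformations, gastrulation and morphogenesis abnormalities, and developmental abnormalities/embryo death scored microscopically, the latter after 2.5 h of treatment.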

Jurkat [4] = experiment: Cell cycle arrest in human Jurkat cells assessed as accumulation of cells in G0/G1 phase at 2 uM after 24 hrs by propidium iodide staining-based flow cytometry; format: functional
In short: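 Jurkat cells treated 24 h; DNA content after propidium iodide staining measured by flow cytometry for cell cycle distribution.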

Paracentrotus lividus [5] = experiment: Antimitotic activity against Paracentrotus lividus embryo assessed as cleavage arrest treated 10 to 25 mins post fertilization followed by 45 to 60 mins before the first mitotic cycle completion by sea urchin embryo assay; format: functional
Paracentrotus lividus [6] = experiment: Induction of apoptosis in Paracentrotus lividus embryo assessed as developmental abnormalities at 40 to 68 uM after 2.5 hrs; format: functional, organism-based; in short: as §1
Paracentrotus lividus [7] = experiment: Antimitotic activity against Paracentrotus lividus embryo assessed as embryo spinning treated 10 to 25 mins post fertilization followed by 45 to 60 mins before the first mitotic cycle completion by sea urchin embryo assay; format: functional
Paracentrotus lividus [8] = experiment: Antimitotic activity against Paracentrotus lividus embryo assessed as abnormal gastrula formation at 10 to 20 uM by microscopic analysis; format: functional, organism-based; in short: as §1
Paracentrotus lividus [9] = experiment: Antimitotic activity against Paracentrotus lividus embryo assessed as larval malformation at 4 to 5 uM post hatching by microscopic analysis; format: functional, organism-based; in short: as §1
A549 [10] = experiment: Inhibition of microtubule polymerization in human A549 cells assessed as total disruption of interphase microtubule network at 5 uM after 8 hrs by immunofluorescence microscopy; format: cell-based
In short: (§2)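 A549 cells incubated 8 h with compound at 0.1, 0.5, 1 and 5 μM; DMSO vehicle as negative control. Microtubules labelled by indirect immunofluorescence and examined by fluorescence microscopy. Value is the concentration giving total interphase microtubule disassembly, from three independent experiments.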

A549 [11] = experiment: Inhibition of microtubule polymerization in human A549 cells assessed as total disruption of interphase microtubule network at 0.5 uM after 8 hrs by immunofluorescence microscopy; format: cell-based; in short: as §2
A549 [12] = experiment: Cytotoxicity against human A549 cells assessed as cell viability after 24 hrs by MTT assay; format: functional, cell-based; details: A549, 24 h
In short: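 A549 human lung carcinoma cells; growth inhibition measured by MTT assay. IC50 derived from dose-response curves, mean ± SD of three independent experiments.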

A549 [13] = experiment: Inhibition of microtubule polymerization in human A549 cells assessed as total disruption of interphase microtubule network at 1 uM after 8 hrs by immunofluorescence microscopy; format: cell-based; in short: as §2
A549 [14] = experiment: Inhibition of microtubule polymerization in human A549 cells assessed as total disruption of interphase microtubule network at 0.1 uM after 8 hrs by immunofluorescence microscopy; format: cell-based; in short: as §2
Paracentrotus lividus [15] = experiment: Antimitotic activity against Paracentrotus lividus embryo assessed as formation of tuberculate egg at 100 nM after 6 hrs post fertilization by microscopic analysis; format: functional, organism-based
Paracentrotus lividus [16] = experiment: Antimitotic activity against Paracentrotus lividus embryo assessed as cleavage alteration at 10 nM after 6 hrs post fertilization by microscopic analysis; format: functional, organism-based
A549 [17] = experiment: Cell cycle arrest in human A549 cells assessed as accumulation of cells in G2/M phase after 24 hrs by propidium iodide staining-based flow cytometry; format: functional; details: A549, 24 h
P388 = experiment: Cytotoxicity against mouse P388 cells assessed as cell viability after 48 hrs by trypan blue exclusion assay; format: functional, cell-based; details: P388, 48 h
Paracentrotus lividus [18] = experiment: Toxicity against Paracentrotus lividus embryo post hatching; format: organism-based; details: in vivo
Jurkat [19] = experiment: Induction of apoptosis in human Jurkat cells assessed as procaspase-2 cleavage at 50 nM after 48 hrs by Western blotting; format: functional, cell-based
In short: (§3)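 Jurkat cells treated at 50 nM for 24 or 48 h; untreated control, etoposide 2 μM 24 h as comparator. Total lysates prepared in SDS-Laemmli buffer and immunoblotted with monoclonal anti-caspase-9, anti-caspase-2 and anti-procaspase-8 antibodies. β-Actin served as loading control.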

Jurkat [20] = experiment: Induction of apoptosis in human Jurkat cells assessed as procaspase-9 cleavage at 50 nM after 24 hrs by Western blotting; format: functional, cell-based; in short: as §3
Jurkat [21] = experiment: Induction of apoptosis in human Jurkat cells assessed as hypodyploid cells at 50 nM after 48 hrs by annexin-V FITC/7-ADD staining-based flow cytometric analysis (reference value: 12.2%); format: functional
Jurkat [22] = experiment: Induction of apoptosis in human Jurkat cells assessed as PARP cleavage at 50 nM after 48 hrs by annexin-V FITC/7-ADD staining-based flow cytometric analysis (reference value: 6.5%); format: functional
Jurkat [23] = experiment: Cell cycle arrest in human Jurkat cells assessed as accumulation of cells in G2/M phase at 25 nM after 24 hrs by propidium iodide staining-based flow cytometry; format: functional
In short: (§4)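 Jurkat cells treated for 24 h, then stained with propidium iodide. DNA content analysed by flow cytometry for cell-cycle distribution.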

Jurkat [24] = experiment: Induction of apoptosis in human Jurkat cells assessed as cells with active form of caspase-3 at 50 nM after 48 hrs by annexin-V FITC/7-ADD staining-based flow cytometric analysis (reference value: 7.1%); format: functional
Jurkat [25] = experiment: Cytotoxicity against human Jurkat cells assessed as cell viability after 48 hrs by trypan blue exclusion assay; format: functional, cell-based
In short: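 Jurkat T-leukemia cells; proliferation inhibition measured by trypan blue assay, giving IC50.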

Jurkat [26] = experiment: Induction of apoptosis in human Jurkat cells assessed as procaspase-9 cleavage at 50 nM after 48 hrs by Western blotting; format: functional, cell-based; in short: as §3
Jurkat [27] = experiment: Induction of apoptosis in human Jurkat cells assessed as reduction in procaspase-8 levels at 50 nM after 48 hrs by Western blotting; format: functional, cell-based; in short: as §3
Jurkat [28] = experiment: Induction of apoptosis in human Jurkat cells assessed as procaspase-2 cleavage at 50 nM after 24 hrs by Western blotting; format: functional, cell-based; in short: as §3
Jurkat [29] = experiment: Induction of apoptosis in human Jurkat cells assessed as hypodyploid cells at 50 nM after 48 hrs by annexin-V FITC/7-ADD staining-based flow cytometric analysis in presence of 50 uM Z-VAD-fmk pan-caspase inhibitor; format: functional
A549 [30] = experiment: Inhibition of microtubule polymerization in human A549 cells assessed as total disruption of interphase microtubule network at > 5 uM after 8 hrs by immunofluorescence microscopy; format: cell-based
A549 [31] = experiment: Cell cycle arrest in human A549 cells at 50 uM after 24 hrs using propidium iodide staining by flow cytometry; format: functional, cell-based
Jurkat [32] = experiment: Cell cycle arrest in human Jurkat cells assessed as accumulation of cells in G2/M phase at 20 nM after 24 hrs by propidium iodide staining-based flow cytometry; format: functional; in short: as §4
A549 [33] = experiment: Induction of apoptosis in human A549 cells assessed as late apoptotic cells at 10 to 100 nM after 48 hrs by annexin-V FITC/7-ADD staining-based flow cytometric analysis; format: functional, cell-based
A549 [34] = experiment: Induction of apoptosis in human A549 cells assessed as early apoptotic cells at 10 to 100 nM after 48 hrs by annexin-V FITC/7-ADD staining-based flow cytometric analysis; format: functional, cell-based
A549 [35] = experiment: Induction of apoptosis in human A549 cells assessed as necrotic cells at 10 to 100 nM after 48 hrs by annexin-V FITC/7-ADD staining-based flow cytometric analysis; format: functional, cell-based

SMILES	EC (Paracentrotus lividus [2]) [nM]	EC (Paracentrotus lividus [5]) [nM]	EC (Paracentrotus lividus [7]) [nM]	inhibition (A549 [10])	inhibition (A549 [11])	IC50 (A549 [12]) [nM]	inhibition (A549 [13])	inhibition (A549 [14])	EC50 (A549 [17]) [nM]	further results
COc1cc([C@@H]2c3cc4c(cc3[C@@H](O[C@@H]3O[C@@H]5CO[C@@H](C)O[C@H]5[C@H](O)[C@H]3O)[C@H]3COC(=O)[C@H]23)OCO4)cc(OC)c1O [ETOPOSIDE]	2000	>68000	>68000	–	–	–	–	–	–	Activity (Jurkat [1]): Active; Activity (Paracentrotus lividus [3]): Toxic; Activity (Jurkat [4]): Active; Activity (Paracentrotus lividus [6]): Active; Activity (Paracentrotus lividus [8]): Active; Activity (Paracentrotus lividus [9]): Active
COc1cc(C2C3=C(COC3=O)Nc3cc4c(cc32)OCO4)cc2c1OCO2 (racemic)	5	50	50	Active	Active	55.2	Active	Active	–	Activity (Paracentrotus lividus [15]): Active; Activity (Paracentrotus lividus [16]): Active
COc1ccc(C2C3=C(COC3=O)Nc3cc4c(cc32)OCO4)cc1OC (stereo not given)	5	100	2000	Active	Active	596	Active	Active	230	IC50 (P388): 131 nM
COc1cc(C2C3=C(COC3=O)Nc3cc4c(cc32)CCCC4)cc(OC)c1OC (stereo not given)	50	200	100	Active	Active	56.5	Active	Active	–	Activity (Paracentrotus lividus [18]): Toxic
COc1cc([C@@H]2c3cc4c(cc3[C@H](O)[C@H]3COC(=O)[C@H]23)OCO4)cc(OC)c1OC [PODOFILOX]	20	50	500	Active	Active	7.47	Active	Active	16.5	Activity (Jurkat [19]): Active; Activity (Jurkat [20]): Active; Activity (Jurkat [21]): 55.6%; Activity (Jurkat [22]): 40.7%; Activity (Jurkat [23]): Active; Activity (Jurkat [24]): 28%; IC50 (Jurkat [25]): 25 nM; Activity (Jurkat [26]): Active; Activity (Jurkat [27]): inactive; Activity (Jurkat [28]): Active
COC(=O)C[C@H](NC(=O)[C@H](C)NC(=O)[C@@H](NC(=O)OCc1ccccc1)C(C)C)C(=O)CF (Cbz-Val-Ala-Asp(OMe)-CH2F)	–	–	–	–	–	–	–	–	–	Activity (Jurkat [29]): 28.4%
COc1cc(-c2c3c(nc4cc5c(cc24)OCO5)COC3=O)cc(OC)c1OC	>4000	>4000	>4000	–	–	11900	–	–	–	IC50 (P388): > 253000 nM; inhibition (A549 [30]): Active; Activity (A549 [31]): inactive
COc1ccc2c(c1)NC1=C(C(=O)OC1)C2c1cc(OC)c2c(c1)OCO2 (stereo not given)	0.5	5	50	Active	Active	15.1	Active	Active	–	Activity (Jurkat [19]): Active; Activity (Jurkat [20]): Active; Activity (Jurkat [21]): 54.9%; Activity (Jurkat [22]): 38.3%; Activity (Jurkat [32]): Active; Activity (Jurkat [24]): 27.8%; IC50 (Jurkat [25]): 17.5 nM; Activity (Jurkat [26]): Active; Activity (Jurkat [27]): inactive; Activity (Jurkat [28]): Active
COc1cc(C2C3=C(COC3=O)Nc3cc4c(cc32)OCO4)cc(OC)c1OC (stereo not given)	50	500	2000	Active	Active	2.71	Active	Active	16.2	Activity (A549 [33]): inactive; Activity (A549 [34]): Active; Activity (A549 [35]): Active
